Laboratory results from ChEMBL document CHEMBL4765336, “Discovery of coumarin derivatives as potent and selective cyclin-dependent kinase 9 (CDK9) inhibitors with high antitumour activity” (Eur J Med Chem, 2020).

Columns and labels:
NCI-N87 = assay: Antiproliferative activity against human NCI-N87 cells assessed as inhibition of cell growth incubated for 72 hrs by Celltiter-Glo luminescent assay; type: functional, cell-based; settings: NCI-N87, 72 h
Procedure, shortened: (§1)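 Cells seeded in growth medium and held overnight at 37 °C; medium-only wells served as background. DMSO stocks were diluted in medium to 3× final and added; cells incubated 72 h at 37 °C, 5% CO2. Viability read by CellTiter-Glo luminescence after 60 min at room temperature. IC50 from curve fit, mean of duplicate.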

[1] = Metabolic stability in dog liver microsomes assessed as intrinsic clearance at 1 uM incubated up to 60 mins in presence of NADPH by LC-MS/MS analysis; type: ADME, Canis lupus familiaris, Microsome; settings: read-out: CLH
Procedure, shortened: (§2)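 Liver microsomes (0.5 mg/mL) incubated at 37 °C with compound at 1.0 μM final, 3 mM MgCl2 and 1 mM NADPH in 100 mM PBS pH 7.4. Samples taken at 0, 5, 15, 30, 60 min; remaining parent measured by LC-MS/MS. k = −slope, T1/2 = 0.693/k, CLint = k/microsomal protein concentration. Midazolam served as control.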

NCI-H460 = assay: Antiproliferative activity against human NCI-H460 cells assessed as inhibition of cell growth incubated for 72 hrs by Celltiter-Glo luminescent assay; type: functional, cell-based; settings: NCI-H460, 72 h; procedure, shortened: as §1
[2] = Metabolic stability in human liver microsomes assessed as half life at 1 uM incubated up to 60 mins in presence of NADPH by LC-MS/MS analysis; type: ADME, Microsome; procedure, shortened: as §2
SW-620 = assay: Antiproliferative activity against human SW-620 cells assessed as inhibition of cell growth incubated for 72 hrs by Celltiter-Glo luminescent assay; type: functional, cell-based; settings: SW-620, 72 h; procedure, shortened: as §1
CDK2/Cyclin A2 = CDK2/Cyclin A2 (Homo sapiens, UniProt P24941); assay: Inhibition of CDK2/Cyclin A (unknown origin) preincubated for 20 mins followed by ATP addition and measured after 120 mins in presence of [33P-gamma] ATP by hotspot kinase assay; type: protein-complex assay
Procedure, shortened: (§3)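 Radiometric filter-binding assay: kinase and substrate in 20 mM Hepes pH 7.5, 10 mM MgCl2, 1 mM EGTA, 0.02% Brij35, 0.02 mg/mL BSA, 0.1 mM Na3VO4, 2 mM DTT, 1% DMSO. Compound (top 1/10/27 μM, 3-fold serial dilutions) preincubated 20 min at 25 °C. ATP plus [γ-33P]ATP added to 10 μM final, reacted 120 min at 25 °C. IC50 from curve fit, duplicate mean.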

[3] = AUC (0 to t) in ICR mouse at 2 mg/kg, iv measured up to 24 hrs by LC-MS/MS analysis; type: ADME, organism-based; set-up: route intravenous, dose 2 mg/kg, time <=24; settings: in vivo
CDK3/Cyclin E = CDK3/Cyclin E (Homo sapiens, UniProt Q00526); assay: Inhibition of CDK3/Cyclin E (unknown origin) preincubated for 20 mins followed by ATP addition and measured after 120 mins in presence of [33P-gamma] ATP by hotspot kinase assay; type: protein-complex assay; procedure, shortened: as §3
CDK3/Cyclin E, sequence (P24864 whole entry): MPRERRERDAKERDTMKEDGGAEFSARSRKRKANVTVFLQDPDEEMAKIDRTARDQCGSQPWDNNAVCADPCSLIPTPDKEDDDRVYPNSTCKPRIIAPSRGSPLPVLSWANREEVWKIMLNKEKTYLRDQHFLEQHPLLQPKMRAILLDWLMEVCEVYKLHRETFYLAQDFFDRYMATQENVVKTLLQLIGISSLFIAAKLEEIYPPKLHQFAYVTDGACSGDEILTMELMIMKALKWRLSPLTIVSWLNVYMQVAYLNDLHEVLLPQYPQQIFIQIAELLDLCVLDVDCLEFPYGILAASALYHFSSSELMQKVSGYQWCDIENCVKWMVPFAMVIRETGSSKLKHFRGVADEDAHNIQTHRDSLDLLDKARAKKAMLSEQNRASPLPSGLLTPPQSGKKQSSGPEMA
CDK3/Cyclin E, sequence (Q00526 whole entry): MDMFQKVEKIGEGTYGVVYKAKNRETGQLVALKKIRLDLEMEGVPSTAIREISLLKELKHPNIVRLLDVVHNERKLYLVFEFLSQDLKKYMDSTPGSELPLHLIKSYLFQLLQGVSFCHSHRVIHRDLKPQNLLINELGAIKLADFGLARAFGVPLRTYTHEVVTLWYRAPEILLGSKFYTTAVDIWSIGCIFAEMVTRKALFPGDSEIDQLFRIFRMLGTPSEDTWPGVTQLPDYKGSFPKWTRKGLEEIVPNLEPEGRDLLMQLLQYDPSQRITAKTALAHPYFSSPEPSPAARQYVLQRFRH

[4] = Volume of distribution at steady state in ICR mouse at 2 mg/kg, iv measured up to 24 hrs by LC-MS/MS analysis; type: ADME, organism-based; settings: in vivo, read-out: Vdss
Procedure, shortened: (§4)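 Male ICR mice (25.1–28.8 g, n=9), fasted 12 h, given a single i.v. dose of 2.0 mg/kg at 0.4 mg/mL in DMSO/PEG200/saline (1:1:3). Blood sampled at 0, 0.083, 0.25, 0.5, 1, 2, 4, 8, 24 h. Plasma ACN-precipitated and quantified by LC-MS/MS. Parameters derived from composite mean plasma concentration-time data.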

[5] = target: Cyclin-dependent kinase 5/CDK5 activator 1 (Homo sapiens, UniProt Q00535); assay: Inhibition of CDK5/p25 (unknown origin) preincubated for 20 mins followed by ATP addition and measured after 120 mins in presence of [33P-gamma] ATP by hotspot kinase assay; type: protein-complex assay; procedure, shortened: as §3
Cyclin-dependent kinase 5/CDK5 activator 1, sequence (Q00535 whole entry): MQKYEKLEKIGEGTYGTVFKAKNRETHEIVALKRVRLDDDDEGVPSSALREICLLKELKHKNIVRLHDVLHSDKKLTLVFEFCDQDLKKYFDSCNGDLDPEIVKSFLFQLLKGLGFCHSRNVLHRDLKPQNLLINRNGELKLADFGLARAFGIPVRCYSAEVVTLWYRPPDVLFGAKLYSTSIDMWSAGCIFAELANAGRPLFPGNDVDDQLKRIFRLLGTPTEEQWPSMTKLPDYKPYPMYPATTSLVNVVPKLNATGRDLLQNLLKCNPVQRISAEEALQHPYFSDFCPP
Cyclin-dependent kinase 5/CDK5 activator 1, sequence (Q15078 whole entry, further chain): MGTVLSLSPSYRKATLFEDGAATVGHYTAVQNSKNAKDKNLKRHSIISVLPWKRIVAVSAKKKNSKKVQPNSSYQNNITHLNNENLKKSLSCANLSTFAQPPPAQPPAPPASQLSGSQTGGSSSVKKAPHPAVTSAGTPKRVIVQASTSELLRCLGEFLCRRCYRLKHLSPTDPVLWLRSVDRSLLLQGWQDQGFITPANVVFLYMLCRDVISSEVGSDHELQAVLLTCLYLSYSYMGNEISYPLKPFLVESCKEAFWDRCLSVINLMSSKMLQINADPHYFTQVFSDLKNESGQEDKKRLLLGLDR

HCT-116 = assay: Antiproliferative activity against human HCT-116 cells assessed as inhibition of cell growth incubated for 72 hrs by Celltiter-Glo luminescent assay; type: functional, cell-based; settings: HCT-116, 72 h; procedure, shortened: as §1
[6] = AUC (0 to infinity) in ICR mouse at 2 mg/kg, iv measured up to 24 hrs by LC-MS/MS analysis; type: ADME, organism-based; set-up: route intravenous, dose 2 mg/kg, time <=24; settings: in vivo
[7] = target: Cyclin-dependent kinase 1/cyclin B1 (Homo sapiens, UniProt P06493); assay: Inhibition of CDK1/Cyclin B (unknown origin) preincubated for 20 mins followed by ATP addition and measured after 120 mins in presence of [33P-gamma] ATP by hotspot kinase assay; type: protein-complex assay; procedure, shortened: as §3
Cyclin-dependent kinase 1/cyclin B1, sequence (P06493 whole entry): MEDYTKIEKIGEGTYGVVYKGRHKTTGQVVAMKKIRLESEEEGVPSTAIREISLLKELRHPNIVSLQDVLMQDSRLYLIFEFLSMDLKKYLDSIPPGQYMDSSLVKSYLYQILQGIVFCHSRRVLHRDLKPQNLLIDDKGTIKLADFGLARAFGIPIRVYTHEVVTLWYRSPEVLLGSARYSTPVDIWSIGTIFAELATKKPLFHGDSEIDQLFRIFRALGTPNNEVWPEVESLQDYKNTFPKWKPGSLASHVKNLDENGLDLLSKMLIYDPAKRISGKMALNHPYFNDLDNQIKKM
Cyclin-dependent kinase 1/cyclin B1, sequence (P14635 whole entry, further chain): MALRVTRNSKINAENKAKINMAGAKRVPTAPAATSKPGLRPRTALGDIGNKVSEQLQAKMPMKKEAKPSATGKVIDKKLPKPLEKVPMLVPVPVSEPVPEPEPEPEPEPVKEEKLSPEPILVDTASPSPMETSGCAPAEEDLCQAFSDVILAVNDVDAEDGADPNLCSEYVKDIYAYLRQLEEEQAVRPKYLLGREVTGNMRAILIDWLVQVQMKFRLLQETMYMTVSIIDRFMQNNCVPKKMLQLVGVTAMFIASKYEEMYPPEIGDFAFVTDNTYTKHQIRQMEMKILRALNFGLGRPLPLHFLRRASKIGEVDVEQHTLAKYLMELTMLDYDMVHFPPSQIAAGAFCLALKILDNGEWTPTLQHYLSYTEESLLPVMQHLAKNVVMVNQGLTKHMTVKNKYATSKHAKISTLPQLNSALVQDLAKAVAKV

[8] = Cmax in ICR mouse at 30 mg/kg, po measured up to 24 hrs by LC-MS/MS analysis; type: ADME, organism-based; set-up: route oral, dose 30 mg/kg, time <=24; settings: in vivo
Procedure, shortened: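 Male ICR mice (25.1–28.8 g, n=9), fasted overnight (12 h), single oral gavage 30 mg/kg as 3 mg/mL in 0.5% CMC-Na with 0.2% Tween 80. Venous blood drawn into EDTA-K2 at 0, 0.25, 0.5, 1, 2, 4, 8, 24 h. Plasma protein-precipitated with ACN and run on LC-MS/MS (C18, formic acid/ACN). Noncompartmental parameters taken from composite mean concentration-time data.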

CDK6/cyclin D3 = CDK6/cyclin D3 (Homo sapiens, UniProt Q00534); assay: Inhibition of CDK6/Cyclin D3 (unknown origin) preincubated for 20 mins followed by ATP addition and measured after 120 mins in presence of [33P-gamma] ATP by hotspot kinase assay; type: protein-complex assay; procedure, shortened: as §3
CDK6/cyclin D3, sequence (P30281 whole entry): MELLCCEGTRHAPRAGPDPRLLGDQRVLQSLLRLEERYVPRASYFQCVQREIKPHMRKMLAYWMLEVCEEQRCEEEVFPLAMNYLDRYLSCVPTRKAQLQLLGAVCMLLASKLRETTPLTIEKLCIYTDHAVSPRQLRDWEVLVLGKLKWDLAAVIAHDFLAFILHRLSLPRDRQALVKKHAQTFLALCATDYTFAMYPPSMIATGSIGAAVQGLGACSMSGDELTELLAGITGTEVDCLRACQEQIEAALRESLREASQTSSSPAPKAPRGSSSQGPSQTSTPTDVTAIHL
CDK6/cyclin D3, sequence (Q00534 whole entry): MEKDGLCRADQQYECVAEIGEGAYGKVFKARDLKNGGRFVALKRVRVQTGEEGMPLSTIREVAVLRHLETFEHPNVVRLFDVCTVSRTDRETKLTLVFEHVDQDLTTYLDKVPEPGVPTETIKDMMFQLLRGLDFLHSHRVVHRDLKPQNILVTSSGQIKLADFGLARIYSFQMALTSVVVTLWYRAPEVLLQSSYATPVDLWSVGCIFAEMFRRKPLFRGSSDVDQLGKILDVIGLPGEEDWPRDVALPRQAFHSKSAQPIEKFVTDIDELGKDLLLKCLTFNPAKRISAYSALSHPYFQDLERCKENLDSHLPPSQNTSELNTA

HepG2 = assay: Antiproliferative activity against human HepG2 cells assessed as inhibition of cell growth incubated for 72 hrs by Celltiter-Glo luminescent assay; type: functional, cell-based; settings: HepG2, 72 h; procedure, shortened: as §1
A549 = assay: Antiproliferative activity against human A549 cells assessed as inhibition of cell growth incubated for 72 hrs by Celltiter-Glo luminescent assay; type: functional, cell-based; settings: A549, 72 h; procedure, shortened: as §1
[9] = Toxicity in BALB/c nude mouse xenografted with human MV4-11 cells assessed as mortality at 40 mg/kg, iv administered once daily for 21 days and measured 2 or 3 times per week; type: organism-based; settings: in vivo, 504 h, time 21 day
Procedure, shortened: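 Female BALB/c nude mice, six weeks old, with subcutaneous right-flank MV4-11 xenografts (5 million cells in PBS mixed 1:1 with Matrigel). Daily intravenous dosing started at tumour size 150–200 mm³, 6 mice per group, for 21 consecutive days. Vehicle was dimethylacetamide 20%/polyoxyethylated castor oil 40%/anhydrous ethanol 40%. Body weight was recorded two or three times weekly, and mortality was monitored throughout treatment.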

MIA PaCa-2 = assay: Antiproliferative activity against human MIA PaCa-2 cells assessed as inhibition of cell growth incubated for 72 hrs by Celltiter-Glo luminescent assay; type: functional, cell-based; settings: MIA PaCa-2, 72 h; procedure, shortened: as §1
[10] = Half life in ICR mouse at 2 mg/kg, iv measured up to 24 hrs by LC-MS/MS analysis; type: ADME, organism-based; settings: in vivo; procedure, shortened: as §4

## COc1cc(F)ccc1-c1nc(Nc2ccc3c(N4CCOCC4)c(C(C)=O)c(=O)oc3c2)ncc1F
NCI-N87
  IC50: 600 nM
[1]
  microsomal CLint at 1 µM: 98.7 µL/min/mg
NCI-H460
  IC50: 640 nM
[2]
  half-life at 1 µM: 35.7 min
SW-620
  IC50: 430 nM
CDK2/Cyclin A2
  IC50: 320 nM
[3]
  AUC(0-t) at 24 h: 560 ng·h/mL
CDK3/Cyclin E
  IC50: 1510 nM
[4]
  Vd: 0.67 L/kg
[5]
  IC50: 1260 nM
HCT-116
  IC50: 280 nM
[6]
  AUC(0-inf): 561 ng·h/mL
[7]
  IC50: 1950 nM
[8]
  Cmax: 665 ng/mL
CDK6/cyclin D3
  IC50: 336 nM
HepG2
  IC50: 100 nM
A549
  IC50: 470 nM
[9]
  Activity: Non-Toxic
MIA PaCa-2
  IC50: 460 nM
[10]
  half-life: 13.8 min
